From ChEMBL document CHEMBL4689842, “EUbOPEN Chemogenomics Library wave 1” (2021)

System: Fibroblast
Assay: Multiplex assay against human fibroblast
Assay type: toxicity, cell-based
Outline: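 Imaging took place on a CQ1 microscope at 37°C and 5% CO2 once compound had been added to live cells stained at seeding with Hoechst33342, BioTracker Green Microtubule Cytoskeleton Dye, MitoTracker Red and Annexin V Alexa Fluor 680. CellPathfinder machine-learning gating classed cells as Hoechst high-intensity objects or normal cells, classed normal cells as having healthy, pyknosed or fragmented nuclei, and classed pyknosed cells as mitotic or apoptotic. Tubulin, mitochondrial-mass and membrane-permeability phenotypes are per cents of the healthy-nucleus cells.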

[1] = 12 h, 1 µM, compound concentration 1 uM, replicate 1
[2] = 12 h, 1 µM, compound concentration 1 uM, replicate 2
[3] = 12 h, 10 µM, compound concentration 10 uM, replicate 1
[4] = 12 h, 10 µM, compound concentration 10 uM, replicate 2
[5] = 24 h, 1 µM, compound concentration 1 uM, replicate 1
[6] = 24 h, 1 µM, compound concentration 1 uM, replicate 2
[7] = 24 h, 10 µM, compound concentration 10 uM, replicate 1
[8] = 24 h, 10 µM, compound concentration 10 uM, replicate 2
[9] = 48 h, 1 µM, compound concentration 1 uM, replicate 1
[10] = 48 h, 1 µM, compound concentration 1 uM, replicate 2
[11] = 48 h, 10 µM, compound concentration 10 uM, replicate 1
[12] = 48 h, 10 µM, compound concentration 10 uM, replicate 2

## CCn1c(=O)c(-c2ccc(-c3cncs3)cc2Cl)cc2cnc(Nc3ccc(N4CCN(C)CC4)cc3)nc21
[1]
  Population Apoptotic (%): 53%
  Population Fragmented Nuclei (%): 26%
  Population Healthy Nuclei (%): 37%
  Population Hoechst High Intensity Objects (%): 17%
  Population Membrane Permeable-Phenotype (%): 15%
  Population Mitochondria Different-Phenotype (%): 0%
  Population Mitotic Cells (%): 46%
  Population Normal (%): 82%
  Population Pyknosed Nuclei (%): 35%
  Population Tubulin-Different-Phenotype (%): 36%
  Total Cell Count: 108
[2]
  Population Apoptotic (%): 75%
  Population Fragmented Nuclei (%): 9%
  Population Healthy Nuclei (%): 78%
  Population Hoechst High Intensity Objects (%): 7%
  Population Membrane Permeable-Phenotype (%): 3%
  Population Mitochondria Different-Phenotype (%): 17%
  Population Mitotic Cells (%): 25%
  Population Normal (%): 92%
  Population Pyknosed Nuclei (%): 11%
  Population Tubulin-Different-Phenotype (%): 19%
  Total Cell Count: 76
[3]
  Population Apoptotic (%): 58%
  Population Fragmented Nuclei (%): 45%
  Population Healthy Nuclei (%): 9%
  Population Hoechst High Intensity Objects (%): 46%
  Population Membrane Permeable-Phenotype (%): 41%
  Population Mitochondria Different-Phenotype (%): 8%
  Population Mitotic Cells (%): 41%
  Population Normal (%): 53%
  Population Pyknosed Nuclei (%): 44%
  Population Tubulin-Different-Phenotype (%): 50%
  Total Cell Count: 230
[4]
  Population Apoptotic (%): 11%
  Population Fragmented Nuclei (%): 8%
  Population Healthy Nuclei (%): 79%
  Population Hoechst High Intensity Objects (%): 4%
  Population Membrane Permeable-Phenotype (%): 5%
  Population Mitochondria Different-Phenotype (%): 29%
  Population Mitotic Cells (%): 88%
  Population Normal (%): 96%
  Population Pyknosed Nuclei (%): 12%
  Population Tubulin-Different-Phenotype (%): 15%
  Total Cell Count: 77
[5]
  Population Apoptotic (%): 58%
  Population Fragmented Nuclei (%): 26%
  Population Healthy Nuclei (%): 47%
  Population Hoechst High Intensity Objects (%): 16%
  Population Membrane Permeable-Phenotype (%): 31%
  Population Mitochondria Different-Phenotype (%): 0%
  Population Mitotic Cells (%): 41%
  Population Normal (%): 83%
  Population Pyknosed Nuclei (%): 25%
  Population Tubulin-Different-Phenotype (%): 40%
  Total Cell Count: 111
[6]
  Population Apoptotic (%): 46%
  Population Fragmented Nuclei (%): 15%
  Population Healthy Nuclei (%): 68%
  Population Hoechst High Intensity Objects (%): 4%
  Population Membrane Permeable-Phenotype (%): 1%
  Population Mitochondria Different-Phenotype (%): 5%
  Population Mitotic Cells (%): 53%
  Population Normal (%): 95%
  Population Pyknosed Nuclei (%): 16%
  Population Tubulin-Different-Phenotype (%): 20%
  Total Cell Count: 74
[7]
  Population Apoptotic (%): 85%
  Population Fragmented Nuclei (%): 44%
  Population Healthy Nuclei (%): 6%
  Population Hoechst High Intensity Objects (%): 53%
  Population Membrane Permeable-Phenotype (%): 22%
  Population Mitochondria Different-Phenotype (%): 0%
  Population Mitotic Cells (%): 15%
  Population Normal (%): 46%
  Population Pyknosed Nuclei (%): 48%
  Population Tubulin-Different-Phenotype (%): 27%
  Total Cell Count: 615
[8]
  Population Apoptotic (%): 27%
  Population Fragmented Nuclei (%): 14%
  Population Healthy Nuclei (%): 71%
  Population Hoechst High Intensity Objects (%): 3%
  Population Membrane Permeable-Phenotype (%): 7%
  Population Mitochondria Different-Phenotype (%): 23%
  Population Mitotic Cells (%): 72%
  Population Normal (%): 96%
  Population Pyknosed Nuclei (%): 14%
  Population Tubulin-Different-Phenotype (%): 8%
  Total Cell Count: 83
[9]
  Population Apoptotic (%): 52%
  Population Fragmented Nuclei (%): 36%
  Population Healthy Nuclei (%): 39%
  Population Hoechst High Intensity Objects (%): 10%
  Population Membrane Permeable-Phenotype (%): 35%
  Population Mitochondria Different-Phenotype (%): 2%
  Population Mitotic Cells (%): 47%
  Population Normal (%): 89%
  Population Pyknosed Nuclei (%): 24%
  Population Tubulin-Different-Phenotype (%): 32%
  Total Cell Count: 105
[10]
  Population Apoptotic (%): 0%
  Population Fragmented Nuclei (%): 24%
  Population Healthy Nuclei (%): 75%
  Population Membrane Permeable-Phenotype (%): 5%
  Population Mitochondria Different-Phenotype (%): 6%
  Population Mitotic Cells (%): 0%
  Population Pyknosed Nuclei (%): 0%
  Population Tubulin-Different-Phenotype (%): 20%
  Total Cell Count: 88
[11]
  Population Apoptotic (%): 92%
  Population Fragmented Nuclei (%): 44%
  Population Healthy Nuclei (%): 5%
  Population Hoechst High Intensity Objects (%): 59%
  Population Membrane Permeable-Phenotype (%): 24%
  Population Mitochondria Different-Phenotype (%): 0%
  Population Mitotic Cells (%): 7%
  Population Normal (%): 40%
  Population Pyknosed Nuclei (%): 50%
  Population Tubulin-Different-Phenotype (%): 10%
  Total Cell Count: 1270
[12]
  Population Apoptotic (%): 100%
  Population Fragmented Nuclei (%): 43%
  Population Healthy Nuclei (%): 55%
  Population Hoechst High Intensity Objects (%): 11%
  Population Membrane Permeable-Phenotype (%): 10%
  Population Mitochondria Different-Phenotype (%): 4%
  Population Mitotic Cells (%): 0%
  Population Normal (%): 88%
  Population Pyknosed Nuclei (%): 0%
  Population Tubulin-Different-Phenotype (%): 52%
  Total Cell Count: 139
